The species named for assay [1] is Homo sapiens. The assay can be described thus: In vitro inhibition of platelet aggregation induced by ADP-II (PRP incubated for 60 minutes at 37 degree C) at 10e-5 M. The conditions noted are these: 1 h. Type of assay: functional. The gist of the method:
(§1)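 Human venous blood anticoagulated with 3.8% sodium citrate (1:9). PRP from centrifugation at 800 rpm for 10 min at room temperature. Count adjusted with PPP to […]. Compound in saline with 10% ethylene glycol is added to PRP and incubated at 37 °C before the agonist. Agonists: ADP 2×10^-5 M, AA 0.6 mM, PGH2 2.8 μM, adrenaline 0.6 μM. Born absorbance aggregometry; n = 5.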

Assay [2] has as its target T1, Thromboxane-A synthase (Homo sapiens) (UniProt P24557).
T1 sequence (whole entry): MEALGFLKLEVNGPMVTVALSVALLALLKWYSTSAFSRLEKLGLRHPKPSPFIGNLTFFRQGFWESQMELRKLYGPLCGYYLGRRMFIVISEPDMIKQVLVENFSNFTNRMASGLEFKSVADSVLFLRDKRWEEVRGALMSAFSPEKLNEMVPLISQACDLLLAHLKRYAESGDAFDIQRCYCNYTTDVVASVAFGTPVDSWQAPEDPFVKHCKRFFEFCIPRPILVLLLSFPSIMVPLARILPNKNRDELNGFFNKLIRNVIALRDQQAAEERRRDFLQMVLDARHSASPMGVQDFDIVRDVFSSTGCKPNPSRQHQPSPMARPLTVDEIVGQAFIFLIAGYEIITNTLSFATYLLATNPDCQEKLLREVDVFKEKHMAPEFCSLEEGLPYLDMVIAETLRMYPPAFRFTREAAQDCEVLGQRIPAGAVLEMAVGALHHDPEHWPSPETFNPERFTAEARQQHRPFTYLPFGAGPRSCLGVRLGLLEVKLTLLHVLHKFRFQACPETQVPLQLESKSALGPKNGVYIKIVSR
Put plainly: Effect on thromboxane synthetase activity on in vitro platelet aggregation induced by AA at 10e -5 M expressed as percent inhibition of TXB2.

The species named for assay [3] is Homo sapiens. Put plainly: In vitro inhibition of platelet aggregation induced by AA (PRP incubated for 60 minutes at 37 degree C) at 5e-6 M;No significance. The format is functional. Summed up:
as §1

The species named for assay [4] is Homo sapiens. Put plainly: In vitro inhibition of platelet aggregation induced by ADP-II (PRP incubated for 60 minutes at 37 degree C) at 5e-6 M. Type of assay: functional. Summed up: as §1
The test system of assay [5] is Cavia porcellus. The assay can be described thus: Effect on thromboxane synthetase activity on ex vivo platelet aggregation induced by TXB2 at 100 mg/kg expressed as percent increase. Type of assay: functional. The gist of the method:
(§2)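 Fasted male or female guinea pigs (250–300 g, five per group) dosed orally in normal saline or saline with 0.2% (carboxymethyl)cellulose/1.0% Tween 80; controls given vehicle. Under ether, cardiac blood collected into 3.8% citrate. PRP adjusted to […] and aggregation induced by ADP (second wave) or AA, read by absorbance aggregometry. PGE2 and TXB2 measured by RIA.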

Assay [6] deals with Cavia porcellus. Put plainly: Effect on thromboxane synthetase activity on ex vivo platelet aggregation induced by PGE-2 at 100 mg/kg expressed as percent increase. The format is functional. Summed up:
as §2

The subject of assay [7] is Rattus norvegicus. Put plainly: Antihypertensive activity in spontaneously hypertensive rats (SHR) measured by percentage fall in arterial pressure (AP) at 50 mg/kg administered intraperitoneally at 5 h. Type of assay: functional, Artery. As to conditions: route intraperitoneal. The gist of the method: (§3)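 Unanesthetized Okamoto-strain SHR, male and female, 8 weeks old, 300–350 g, systolic pressure ≥190 mmHg, heart rate 400–650 beats/min; five animals per dose. Given ip at 2.5 mL/kg, dissolved or suspended in normal saline or saline with 0.2% (carboxymethyl)cellulose and 1.0% Tween 80. Tail AP and CR recorded by mechanical transduction at set times; reported as percentage fall from control.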

The species entered for assay [8] is Homo sapiens. The assay can be described thus: In vitro inhibition of platelet aggregation induced by ADP-II (PRP incubated for 5 minutes at 37 degree C) at 10e-5 M. Type of assay: functional. The gist of the method: as §1
Assay [9] can be described thus: Effect on thromboxane synthetase activity on in vitro platelet aggregation induced by AA at 10e -5 M expressed as percent increase in PGE-2. Type of assay: functional, Homo sapiens. Summed up:
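Human citrated PRP adjusted to 200 000 […], compound at 10^-5 M final in saline/10% ethylene glycol, incubated at 37 °C. Aggregation induced with arachidonic acid 0.6 mM and read by Born absorbance aggregometry. PGE2 and TXB2 in the aggregated samples measured by radioimmunoassay. n = 5.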

The subject of assay [10] is Rattus norvegicus. Put plainly: Antihypertensive activity in spontaneously hypertensive rats (SHR) measured by percentage fall in arterial pressure (AP) at 50 mg/kg administered intraperitoneally at 3 h. Type of assay: functional, Artery. The conditions noted are these: route intraperitoneal. The gist of the method:
as §3

The species named for assay [11] is Homo sapiens. Put plainly: In vitro inhibition of platelet aggregation induced by DD (PRP incubated for 5 minutes at 37 degree C) at 10e-5 M. Type of assay: functional. The gist of the method:
as §1

For assay [12], the system named is Cavia porcellus. The assay can be described thus: Ex vivo inhibition of platelet aggregation induced by ADP-II at 100 mg/kg. Type of assay: functional. Summed up: as §2
For assay [13], the system named is Rattus norvegicus. The assay can be described thus: Antihypertensive activity in spontaneously hypertensive rats (SHR) measured by percentage fall in cardiac rhythm (CR) at 50 mg/kg administered intraperitoneally at 3 h. Type of assay: functional, Heart. As to conditions: route intraperitoneal. The gist of the method: (§4)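 Conscious SHR (Okamoto strain), 8 weeks old, male and female, 300–350 g, systolic BP ≥190 mmHg, CR 400–650 beats/min. Given ip or po at 2.5 mL/kg in normal saline or saline with 0.2% (carboxymethyl)cellulose and 1.0% Tween 80. Tail AP and CR recorded by mechanical transduction at 1, 3, 5 and 24 h, five animals per dose. Effect expressed as % fall versus control.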

The species entered for assay [14] is Homo sapiens. Put plainly: Inhibition of platelet aggregation induced by AA (PRP incubated for 60 minutes at 37 degree C) at 10e-5 M. Type of assay: functional. As to conditions: 1 h. Summed up: as §1
The test system of assay [15] is Cavia porcellus. Put plainly: Ex vivo inhibition of platelet aggregation induced by AA at 100 mg/kg. The format is functional. Summed up: as §2
Assay [16] deals with Rattus norvegicus. The assay can be described thus: Antihypertensive activity in spontaneously hypertensive rats (SHR) measured by percentage fall in cardiac rhythm (CR) at 50 mg/kg administered intraperitoneally at 24 h. The format is functional, Heart. As to conditions: route intraperitoneal. The gist of the method:
as §4

The test system of assay [17] is Rattus norvegicus. The assay can be described thus: Antihypertensive activity in spontaneously hypertensive rats (SHR) measured by percentage fall in cardiac rhythm (CR) at 50 mg/kg administered intraperitoneally at 5 h. As to conditions: route intraperitoneal. Type of assay: functional, Heart. Summed up:
as §4

For assay [18], the species on record is Homo sapiens. The assay can be described thus: In vitro inhibition of platelet aggregation induced by ADP-II (PRP incubated for 5 minutes at 37 degree C) at 10e-6 M. Type of assay: functional. Summed up: as §1
The species entered for assay [19] is Homo sapiens. The assay can be described thus: In vitro inhibition of platelet aggregation induced by PGH-2 (PRP incubated for 60 minutes at 37 degree C) at 10e-5 M. Type of assay: functional. As to conditions: 1 h. Summed up:
as §1

For assay [20], the system named is Rattus norvegicus. The assay can be described thus: Antihypertensive activity in spontaneously hypertensive rats (SHR) measured by percentage fall in arterial pressure (AP) at 50 mg/kg administered intraperitoneally at 24 h. The format is functional, Artery. As to conditions: route intraperitoneal. Summed up: as §3

Molecules are shown by their SMILES.

What is called inhibition is how much of the control response was suppressed. Usually Inhibition stands for how much of the control response was suppressed. A lower Inhibition goes with a response near the control. The inhibition in vivo is the share of the control response that was lost under treatment. A low value points to little suppression. For the molecule `Oc1[nH]ncc2c3cc(OCc4ccccc4)ccc3nc1-2`, the inhibition at 10 µM in assay [1] worked out at 100%; in [8] it was 60%; in assay [11], 100%; in [14], 100%; in [19] it was 100%. The molecule further had an Inhibition % in [2] of 50%. The inhibition entry in [3] was “No significant values”. The molecule also displayed an Inhibition in assay [4] of 80%. For the same molecule, the inhibition in vivo at 100 mg/kg in assay [5] worked out at 50%; in assay [12] it was 100%; in assay [15], 100%. For the same molecule, the Increase in assay [6] was 30%; in [9], 270%. Also, the “Decrease in AP” value in assay [7] is given as 13%; in [10], 12%; in assay [20], 7%. Besides, the “Decrease in CR” value in assay [13] stood at 10%; in [16], 9%; in assay [17], 15%. In addition, testing at 1 µM in assay [18] gave an inhibition of 40%.

Source of the values: ChEMBL document CHEMBL1123757, “Selective thromboxane synthetase inhibitors and antihypertensive agents. New derivatives of 4-hydrazino-5H-pyridazino[4,5-b]indole, 4-hydrazinopyridazino[4,5-a]indole, and related compounds” (J Med Chem, 1987).
